HTR2A ag: mouse Htr2a agonists via beta-arrestin recruitment, primary screen, cell-based, luminescence | 5-hydroxytryptamine receptor 2A (Mus musculus), P35363 | CHO-K1 mHTR2A beta-arrestin complementation; percent of 30 µM serotonin response | activation, % at 7.6 µM | 360,000 compounds, 0.66% hits | AID 624169, 2012;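 active = activation above a run cutoff, the mean activation of all tested compounds plus 3 SD, cut at about 14% in these data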;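 also: 0% = plate median of compound wells and 100% = 30 µM serotonin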
TAAR1 agonist: human TAAR1 agonists, primary screen, Fluo-8 calcium fluorescence, CHO RD-HGA16 cells. Trace amine-associated receptor 1 (Homo sapiens), Q96RJ0. vehicle wells 0%, saturating PEA agonist 100%. activation, % at 3 µM. 360,000 compounds, 0.99% hits;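 active = activation above the mean activation of all test compounds in the run plus 3 SD, cut at about 38% in these data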
Target sequence (Q96RJ0 whole entry, looked up): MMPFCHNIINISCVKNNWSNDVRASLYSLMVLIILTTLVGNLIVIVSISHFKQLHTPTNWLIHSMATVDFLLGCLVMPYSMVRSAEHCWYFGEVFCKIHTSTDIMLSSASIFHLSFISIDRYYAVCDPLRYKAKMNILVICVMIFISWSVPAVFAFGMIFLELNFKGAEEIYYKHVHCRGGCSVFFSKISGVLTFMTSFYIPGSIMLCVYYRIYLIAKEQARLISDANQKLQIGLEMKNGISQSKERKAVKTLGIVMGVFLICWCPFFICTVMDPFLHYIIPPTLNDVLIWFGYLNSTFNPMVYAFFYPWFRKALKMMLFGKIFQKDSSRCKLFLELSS
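Signal – calcium-sensitive Fluo-8 signal, excitation 470-495, emission 515-575 nm · System – RD-HGA16 (CHO) cells co-expressing Gα16 and hTAAR1 · Incubation – 17-24 h seeding, 75 min 37 °C dye, 30 min RT · Compound dosing – 3 µM single concentration · Repeats – no replicates (n 1)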
M1 antag: human M1 muscarinic receptor antagonists, primary screen, CHO-K1 cells, Fluo-8 calcium fluorescence, 1536-well; Muscarinic acetylcholine receptor M1 (Homo sapiens), P11229; CHO-K1 hM1, ACh EC80 antagonist; inhibition, % at 3 µM; 360,000 compounds, 1.3% hits; AID 588852, 2011;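 active = percent inhibition above its own plate's cutoff, namely the mean of that plate's compound wells plus 3 SD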;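 also: peak over basal fluorescence ratio during 140 s after agonist addition; 0% = ACh EC80 plus DMSO and 100% = DMSO alone without agonist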
CHRM1 agonist: human M1 muscarinic receptor agonists, primary screen, Fluo-8 calcium fluorescence, CHO-K1 cells, HTS; activation, % at 3 µM; AID 588814, 2011; 360,000 compounds, 0.33% hits; Muscarinic acetylcholine receptor M1 (Homo sapiens), P11229; CHO-K1 hM1, agonist mode; 0% DMSO, 100% acetylcholine EC100;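 active = activation above the run's mean compound activation plus 3 SD, cut at about 16% in these data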;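 also: peak over basal fluorescence ratio within a 140 s kinetic read after compound addition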
M1 PAM: human M1 muscarinic receptor positive allosteric modulators, primary screen, CHO-K1 cells, Fluo-8 calcium fluorescence, 1536-well. Muscarinic acetylcholine receptor M1 (Homo sapiens), P11229. CHO-K1 hM1, ACh EC20; 0% = ACh EC20, 100% = maximal ACh. activation, % at 3 µM. 360,000 compounds, 0.088% hits. AID 588819, 2011; in the data active = activation above about 19%, passing the limit was not always enough
TAAR1 antag: human TAAR1 antagonists, primary screen, Fluo-8 calcium fluorescence, CHO RD-HGA16 cells; antagonist; AID 624466, 2012; 360,000 compounds, 1.5% hits; Trace amine-associated receptor 1 (Homo sapiens), Q96RJ0; inhibition, % at 3 µM;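 active = inhibition above a per-plate cutoff, the mean inhibition of test compounds on that plate plus 3 SD, cut at about 49% in these data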;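 also: 0% = DMSO plus EC80 beta-PEA response and 100% = DMSO alone without agonist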
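Assay system: CHO-derived RD-HGA16 cells stably expressing human TAAR1 plus Gα16. Timing: 140 s kinetic read after compound, 140 s after agonist. Technique: kinetic Fluo-8 calcium fluorescence measurement. Measure: % inhibition of agonist calcium response.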
OPRM1 ag: OPRM1 agonists via beta-arrestin recruitment, confirmation, counter-screen for mouse HTR2A agonist project, cell-based, luminescence, single concentration. shares compounds with HTR2A ag. U2OS OPRM1 beta-arrestin PathHunter; DMSO 0%, DAMGO 9.3 µM 100%. activation, % at 9.3 µM. 2,300 compounds, 5.3% hits;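 active = mean activation above the mean of DMSO-only wells plus 3 SD, cut at about 0.5% in these data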
Target sequence (P35372 whole entry, looked up): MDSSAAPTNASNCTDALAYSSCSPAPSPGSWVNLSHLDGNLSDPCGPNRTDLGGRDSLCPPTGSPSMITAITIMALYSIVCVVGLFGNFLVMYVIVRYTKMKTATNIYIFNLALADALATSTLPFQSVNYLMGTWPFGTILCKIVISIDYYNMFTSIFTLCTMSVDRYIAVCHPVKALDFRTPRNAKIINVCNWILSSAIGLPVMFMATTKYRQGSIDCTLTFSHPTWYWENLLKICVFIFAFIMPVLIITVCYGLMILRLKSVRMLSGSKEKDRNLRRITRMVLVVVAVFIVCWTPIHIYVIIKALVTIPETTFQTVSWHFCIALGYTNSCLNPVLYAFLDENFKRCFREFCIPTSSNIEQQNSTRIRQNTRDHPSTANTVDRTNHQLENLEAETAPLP
m5-HT2A ag conf: mouse HTR2A agonists, beta-arrestin recruitment, confirmation, cell-based, luminescence, CHO-K1 PathHunter, triplicate. shares compounds with HTR2A ag. DMSO 0%, 30 µM serotonin 100%. activation, % at 7.6 µM. 2,300 compounds, 19% hits. AID 624381, 2012;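 active = mean activation across triplicates above the hit threshold derived in the original primary screen, cut at about 15% in these data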
TAAR1 nonsel count: nonselective antagonists in TAAR1 counter-screen cells, counter-screen for hTAAR1 antagonist project, cell-based, fluorescence, calcium | shares compounds with TAAR1 antag | counterscreen cell line, antagonist mode | inhibition, % at 3 µM | 2,400 compounds, 77% hits | AID 651780, 2012; in the data active = inhibition above about 22%;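 also: CHO-Ga16 host cells stimulated with ATP at an EC80 level; 0% = agonist EC80 plus vehicle and 100% = vehicle without agonist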
TAAR1 antag conf: human TAAR1 antagonists, retest of hits, confirmation, cell-based, fluorescence. shares compounds with TAAR1 antag. AID 651785, 2012. 2,400 compounds, 40% hits. inhibition, % at 3 µM. TAAR1-expressing cells, fluorescence antagonist read-out; in the data active = inhibition above about 49%;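 also: CHO-Ga16 host cells challenged with agonist PEA near its EC80; 0% = agonist at EC80 plus vehicle and 100% = vehicle with no agonist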
Ga16 nonsel ag: calcium activation in Ga16-expressing cells, counter-screen for TAAR1 antagonist project, cell-based, fluorescence. shares compounds with TAAR1 antag. agonist counterscreen. activation, % at 3 µM. 2,400 compounds, 18% hits; in the data active = activation above about 12%;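 also: 0% = vehicle wells and 100% = saturating stimulus response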
TAAR1 ag counter: TAAR1 activation by candidate antagonists – cell-based, fluorescence, counter-screen for TAAR1 antagonist project; shares compounds with TAAR1 antag; hTAAR1 cell line, agonist mode; activation, % at 3 µM; 2,400 compounds, 2% hits; in the data active = activation above about 37%;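 also: CHO cells stably expressing TAAR1 with calcium dye readout; 0% = DMSO vehicle and 100% = full agonist response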
Starred values were filed as active, the others as inactive; / = not tested or not shown. A selection: hits, their analogues and other compounds. The true share with any hit is near 3.9%.

SMILES	HTR2A ag	TAAR1 agonist	M1 antag	CHRM1 agonist	M1 PAM	TAAR1 antag	OPRM1 ag	m5-HT2A ag conf	TAAR1 nonsel count	TAAR1 antag conf	Ga16 nonsel ag	TAAR1 ag counter
COc1ccc(CCCNC(=O)C2Cc3c(-c4ccc5c(c4)OCO5)ccnc3O2)cc1 (configuration not stated)	-1.8	-0.7	-9.4	-0.8	5.2	-12.9	/	/	/	/	/	/
Cc1ccccc1C(=O)Nc1cccc(C(=O)N/N=C/c2ccc3c(c2)OCO3)c1	-6.3	5.8	3.0	-3.5	-6.9	25.9	/	/	/	/	/	/
CCS(=O)c1ccccc1C(=O)OC(C)C(=O)Nc1ccc(S(=O)(=O)N2CCCC2)cc1 (configuration not stated)	-5.4	1.1	4.0	-7.8	-0.3	-30.5	/	/	/	/	/	/
Cc1ccc(-n2c(C)nnc2SCC(=O)N(C)c2c(N)n(Cc3ccccc3)c(=O)[nH]c2=O)cc1	17.2*	1.1	-8.3	-3.7	10.2	-11.4	0.1	-2.3	/	/	/	/
COc1cccc(CN(C)C(=O)C(CCSC)NS(=O)(=O)c2ccc3c(c2)OCCO3)c1OC (configuration not stated)	2.4	17.6	30.2*	0.4	-10.5	75.0*	/	/	37.5*	62.8*	11.7*	14.1
CN1CCc2cc3c(c4c2[C@H]1[C@H](O)c1ccccc1-4)OCO3	-5.1	0.2	-3.8	-13.4	0.1	-18.6	/	/	/	/	/	/
O=C(Nc1ccccc1)OCCOc1ccc(Cl)cc1Cl	-7.5	0.0	-0.9	-7.3	-8.9	-9.9	/	/	/	/	/	/
CC1CCCCN1C(=O)C1COc2ccccc2O1 (configuration not stated)	7.4	0.6	-11.3	-4.6	11.3	-12.1	/	/	/	/	/	/
CC(=O)OCC1CC(COC(C)=O)C(COC(C)=O)CC1COC(C)=O (configuration not stated)	4.6	1.8	-8.4	-3.3	-1.0	-13.7	/	/	/	/	/	/
c1nc(N2CCN(Cc3ccc4c(c3)OCO4)CC2)c2[nH]cnc2n1	20.4*	2.6	4.2	-10.3	-5.4	-0.5	-0.2	74.8*	/	/	/	/
COc1ccc(N(C)S(=O)(=O)c2cccc(C(=O)Nc3nc(C)c(C(C)=O)s3)c2)cc1	16.2*	26.8	22.1	0.2	-12.5	61.7*	-0.4	5.5	38.3*	56.5*	14.7*	12.7
COc1ccc(-c2csc(Cc3nnc4n3CCCCC4)n2)cc1OC	14.8*	9.8	-10.4	-2.7	9.2	4.1	-0.6	-0.4	/	/	/	/
COC(=O)C1(c2ccccc2)NC(c2ccc(O)cc2)C2C(=O)N(c3ccc4c(c3)OCO4)C(=O)C21 (configuration not stated)	4.1	2.5	-14.4	1.1	4.9	-3.2	/	/	/	/	/	/
CC(C)C[C@H](NC(=O)c1nc[nH]c1C(=O)NC(c1ccccc1)c1ccccc1)C(=O)OC(C)(C)C	2.8	8.2	18.9	-2.1	-9.4	56.2*	/	/	19.2	31.5	0.3	1.8
O=C(Nc1ccc(S(=O)(=O)N2CCCCC2c2cccnc2)cc1)c1ccccc1F (configuration not stated)	0.3	12.0	-0.5	-5.2	-6.9	56.3*	/	/	27.2*	34.2	9.8	9.4
COC(=O)c1cc2c(c3c4cc(F)ccc4n(C(=O)c4ccccc4)c13)C(=O)N(Cc1ccco1)C2	/	14.7	/	/	/	68.1*	/	/	26.0*	43.9	10.0	8.4
Cc1c(C(=O)N2CCN(Cc3ccc4c(c3)OCO4)CC2)sc2ncnc(N3CCN(c4ccccc4F)CC3)c12	25.3*	4.5	15.4	-1.6	-4.6	77.3*	-0.3	36.1*	34.2*	50.4*	8.1	5.3
CC(C)CC(NS(=O)(=O)OCC(Cl)(Cl)Cl)c1ccccc1 (configuration not stated)	19.5*	19.9	34.6*	-6.7	-21.4	86.2*	0.9*	-1.3	13.1	48.2	3.8	4.9
NC(=O)c1nsc(C(=O)N(c2ccccc2F)C(C(=O)NCc2ccc(F)cc2)c2ccc(O)cc2)c1N (configuration not stated)	22.6*	13.7	36.7*	-1.0	-20.2	76.7*	-0.3	2.2	33.9*	48.0	9.9	19.0
O=C(O)c1ccc(COc2ccc3ccccc3c2/C=C2/NC(=O)N(c3ccccc3)C2=O)cc1	-3.5	10.3	17.3	-4.6	-1.5	28.4	/	/	/	/	/	/
Cc1ccccc1C(=O)Nc1ccnc(-c2ccncc2)n1	19.5*	-1.2	-4.4	-4.1	5.4	4.8	0.0	1.3	/	/	/	/
CCCc1ncc(C(O)c2cccc3ccccc23)n1C (configuration not stated)	-2.3	5.2	-12.5	-3.9	-2.2	-12.6	/	/	/	/	/	/
CC(C)(C)c1ccc(-c2cc(NC(=O)Cc3c[nH]c4ccccc34)ccc2Nc2cccnc2)cc1	/	1.4	/	/	/	-32.1	/	/	/	/	/	/
Cc1ccncc1CNC(=O)c1ccccc1	16.0*	0.5	-1.6	-1.8	1.2	3.5	-0.2	-0.2	/	/	/	/
CN=c1scc(-c2ccc(F)cc2)n1/N=C/c1ccc(O)c(O)c1	16.2*	8.0	-2.2	2.4	9.4	8.6	-0.5	85.2*	/	/	/	/
CC1=NN(c2ccccc2)C(c2ccco2)C1 (configuration not stated)	-1.4	0.3	-15.0	-1.5	9.5	-3.3	/	/	/	/	/	/
CC(C)(C)OC(=O)N1CCC(NC(=O)c2nc[nH]c2C(=O)NCC(=O)OCc2ccccc2)CC1	21.4*	24.8	32.1	1.0	-12.0	69.9*	-0.3	-1.1	31.1*	59.2*	11.0	14.0

High-throughput results as filed in PubChem.
